CSC inhib = blocks cancer stem cells. cancer stem cell-like cells viability, luminescence. inhibition, % at 7.5 µM. hit rate 1.1% among 300,000. AID 2717; in the data active = inhibition above about 75%; tested in HMLE shEcad cells
SKKanGAS inh = SKKanGAS growth inhibition. S. pyogenes SKKanGAS, kanamycin growth, BacTiter-Glo, 6 h. hit rate 1.3% among 300,000. inhibition, % at 7.5 µM;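 active = mean replicate score, as percent of positive control median, at least 50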;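 also: strain carries kanamycin resistance gene driven by streptokinase promoter and grows in 40 µg/ml kanamycin; loss of luminescence reflects streptokinase promoter inhibition or plain growth inhibition; 0% = median of DMSO wells and 100% = positive control at its reference dose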
Calb FLC = affects C. albicans growth with fluconazole; C. albicans CaCi-2 (fluconazole-resistant clinical isolate) + fluconazole, Alamar Blue growth, 48 h; hit rate 0.57% among 300,000; AID 1979; growth inhibition, % (no concentration beside the values);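 active = growth inhibition above about 58% in most replicates, limit read from the data, passing the limit was not always enough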;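 also: all wells also contain fluconazole at 8 µg/ml as a sub-toxic cotreatment; 0% = median of DMSO wells and 100% = median of geldanamycin control wells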
Mdm2-MdmX inh = inhibitors of human Mdm2/MdmX interaction. O15151+Q00987. SaOS-2 split-luciferase Mdm2/MdmX complementation, luminescence. inhibition, % at 8 µM. hit rate 3% among 330,000;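 active = inhibition of at least 50% at 8 µM in the primary screen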
Target sequence (O15151 whole entry, looked up): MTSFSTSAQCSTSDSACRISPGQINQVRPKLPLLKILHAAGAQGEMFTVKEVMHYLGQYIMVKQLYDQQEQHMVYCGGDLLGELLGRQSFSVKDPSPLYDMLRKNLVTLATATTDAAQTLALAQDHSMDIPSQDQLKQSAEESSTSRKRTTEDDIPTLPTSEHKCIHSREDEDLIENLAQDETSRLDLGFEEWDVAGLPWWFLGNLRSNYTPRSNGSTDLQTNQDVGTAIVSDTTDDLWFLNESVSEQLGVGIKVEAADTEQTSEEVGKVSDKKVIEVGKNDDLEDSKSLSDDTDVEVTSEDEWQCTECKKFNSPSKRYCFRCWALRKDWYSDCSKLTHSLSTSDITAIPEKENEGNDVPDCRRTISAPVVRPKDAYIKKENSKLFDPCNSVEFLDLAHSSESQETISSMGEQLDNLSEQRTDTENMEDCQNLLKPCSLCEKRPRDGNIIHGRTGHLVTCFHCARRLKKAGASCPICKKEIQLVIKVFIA
Target sequence (Q00987 whole entry, looked up): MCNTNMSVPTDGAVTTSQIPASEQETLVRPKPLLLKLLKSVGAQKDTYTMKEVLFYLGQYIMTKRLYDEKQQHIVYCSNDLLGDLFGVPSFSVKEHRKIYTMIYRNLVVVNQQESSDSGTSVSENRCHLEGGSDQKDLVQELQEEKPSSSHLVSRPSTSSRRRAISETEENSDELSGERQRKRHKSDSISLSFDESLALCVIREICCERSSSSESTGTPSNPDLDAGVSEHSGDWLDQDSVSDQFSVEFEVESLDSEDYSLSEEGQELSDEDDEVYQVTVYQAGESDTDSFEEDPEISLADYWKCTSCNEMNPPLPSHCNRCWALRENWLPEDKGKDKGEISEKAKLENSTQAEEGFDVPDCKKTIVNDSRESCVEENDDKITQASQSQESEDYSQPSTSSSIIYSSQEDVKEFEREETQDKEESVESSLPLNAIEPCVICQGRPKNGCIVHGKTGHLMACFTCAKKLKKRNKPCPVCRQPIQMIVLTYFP
Beta cell apopt = blocks beta cell apoptosis | INS-1E cytokine-induced death, ATP luminescence, 48 h; percent of positive-control rescue, neutral wells zero | protection from apoptosis, % (test concentration not listed) | hit rate 0.8% among 300,000 | AID 435005;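 active = Every replicate reaches about 75%, or at least half do and their mean reaches it too, limit read from the data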;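 also: 0% = cytokine-treated negative control wells and 100% = positive control rescue; higher means more ATP so stronger rescue from cytokine killing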
T cruzi inh = T. cruzi replication inhibition | T. cruzi beta-gal in NIH3T3, luminescence, 90 h | inhibition, % (test concentration not listed) | hit rate 1.4% among 300,000 | AID 1885;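 active = mean inhibition across valid replicates above about 55%, limit read from the data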;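 also: signal also drops with host cell toxicity which is not excluded here; 0% = plate median of DMSO wells and 100% = zero luminescence signal; higher percent means less beta-gal luminescence so fewer parasites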
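Assay system: NIH/3T3 fibroblasts plus reporter T. cruzi. Amount: NIH/3T3 cells, 5,000 per well. Buffer or medium: DMEM, 2% fetal bovine serum. Doses: compound pinned at 50 nL/well, DMSO. Schedule: ≥90 h infection period, 3 h prior cell attachment. Signal: luminescent β-galactosidase signal after 60 min lysis. Read-out: parasite load inhibition, %.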
Mdm2-MdmX conf = human Mdm2/MdmX binding inhibition, confirmed | shares compounds with Mdm2-MdmX inh | luminescent assay | inhibition, % at 8 µM | hit rate 55% among 10,000; in the data active = inhibition above about 40%
Full FLuc ctr = inhibits full-length luciferase, flagging false Mdm2/MdmX hits; shares compounds with Mdm2-MdmX inh; SaOS-2 full-length luciferase counterscreen, luminescence; inhibition, % at 8 µM; hit rate 77% among 6,200;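 active = mean inhibition at 8 µM reaching about 37%, which flags the compound as non-specific, limit read from the data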;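 also: p53-null SaOS-2 cells with luciferase driven by a doxycycline-inducible promoter; compound on cells about two nights before reading with doxycycline added after day one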
Starred values were filed as active, the others as inactive. In the library only some 5.7% were active in any assay of this set; here they are far more common.

How did Cc1ccccc1N(Cc1cc(=O)[nH]c2ccccc12)C(=O)CCl do in these assays?
CSC inhib: 22.0; SKKanGAS inh: 0.6; Calb FLC: -5.5; Mdm2-MdmX inh: 95.8*; Beta cell apopt: -21.5; T cruzi inh: 11.0; Mdm2-MdmX conf: 73.2*; Full FLuc ctr: 58.4*

What do the screens show for `COc1cc(/C=C2\CC(C(C)(C)C)C/C(=C\c3cc(OC)c(OC)c(OC)c3)C2=O)cc(OC)c1OC` (configuration not stated)?
CSC inhib: 106.7*; SKKanGAS inh: 21.8; Calb FLC: 3.6; Mdm2-MdmX inh: 97.5*; Beta cell apopt: 97.9*; T cruzi inh: 50.4; Mdm2-MdmX conf: 99.2*; Full FLuc ctr: 55.5*

How did Nc1ccc(C(O)(C(F)(F)F)C(F)(F)F)cc1 do in these assays?
CSC inhib: -4.6; SKKanGAS inh: 2.5; Calb FLC: inconclusive; Mdm2-MdmX inh: 23.9; Beta cell apopt: -7.4; T cruzi inh: 11.0

What do the screens show for `CCCNC(=O)C(Cc1cccc(OC)c1)NC(=O)c1ccc(C(C)(C)C)cc1` (configuration not stated)?
CSC inhib: 11.6; Mdm2-MdmX inh: -7.0; Beta cell apopt: 3.1

What do the screens show for `COc1ccc(CCNC(=O)c2c(-c3ccccc3)noc2C)cc1OC`?
CSC inhib: -7.8; SKKanGAS inh: -2.3; Calb FLC: 1.1; Mdm2-MdmX inh: 23.6; Beta cell apopt: -1.7; T cruzi inh: 15.6

Results for CS(=O)(=O)c1ccc(C(=O)OCC(=O)NCc2cccs2)cc1[N+](=O)[O-] ?
Mdm2-MdmX inh: 73.3*; Beta cell apopt: 13.1; Mdm2-MdmX conf: 52.9*; Full FLuc ctr: 20.8

Results for COc1ccc(C)cc1S(=O)(=O)N1CCCC(C(=O)NC2CC2)C1 (configuration not stated) ?
SKKanGAS inh: -1.0; Calb FLC: 3.4; Mdm2-MdmX inh: 19.0; T cruzi inh: -5.5

Results for O=C(Nc1cc(Cl)cc(Cl)c1)Nc1cnccn1 ?
CSC inhib: 26.2; SKKanGAS inh: inconclusive; Calb FLC: -2.9; Mdm2-MdmX inh: 75.4*; Beta cell apopt: 47.1; T cruzi inh: 7.0; Mdm2-MdmX conf: 29.6

Results for CC(=O)c1ccc(S(=O)(=O)N(C)CC(=O)N2CCCCCC2)cc1 ?
CSC inhib: -12.6; SKKanGAS inh: 4.9; Calb FLC: 1.0; Mdm2-MdmX inh: 19.8; Beta cell apopt: -2.6; T cruzi inh: -1.9

How did CN(C)c1ccsc1C(=O)NNS(=O)(=O)c1ccc(Cl)cc1 do in these assays?
CSC inhib: 16.4; SKKanGAS inh: 2.3; Calb FLC: -7.1; Mdm2-MdmX inh: 3.7; Beta cell apopt: -2.3; T cruzi inh: 25.1

Results for Cc1cc(C)c2nc(C)cc(N/N=C/c3ccc(O)cc3)c2c1 ?
CSC inhib: 102.5*; SKKanGAS inh: 5.5; Calb FLC: -15.1; Mdm2-MdmX inh: 98.2*; T cruzi inh: 64.4*; Mdm2-MdmX conf: 100.2*; Full FLuc ctr: 50.2*

Results for CCc1ccc(OCC(=O)NC(=S)Nc2ccc(C(=O)O)cc2)cc1 ?
CSC inhib: 3.5; SKKanGAS inh: 3.5; Calb FLC: 5.1; Mdm2-MdmX inh: 21.5; Beta cell apopt: -1.5; T cruzi inh: -11.2

What do the screens show for `Cc1cc(N/N=C/c2ccccc2Cl)nc(NCc2ccccc2)n1`?
CSC inhib: 93.6*; SKKanGAS inh: 15.4; Calb FLC: 1.9; Mdm2-MdmX inh: 71.7*; Beta cell apopt: 35.1; T cruzi inh: 31.3; Mdm2-MdmX conf: 38.2

Results for N#C/C(=C\c1cccc(Oc2ccc(C(F)(F)F)cc2[N+](=O)[O-])c1)c1nc2ccccc2[nH]1 ?
CSC inhib: 69.0; SKKanGAS inh: 19.7; Calb FLC: 6.1; Mdm2-MdmX inh: 38.2; Beta cell apopt: -4.3; T cruzi inh: 1.7

What do the screens show for `Cc1ccc(S(=O)(=O)N2C[C@@H]3[C@H]4CC[C@H](C4)[C@@H]3[C@@H](C)[C@@H]2c2cccn2Cc2ccccc2)cc1`?
Mdm2-MdmX inh: 0.5

What do the screens show for `COC(=O)[C@@]1(Cc2ccc(F)cc2)[C@H]2c3cc(C(=O)N(C)C)n(CCc4ccc(OC)c(Br)c4)c3C[C@H]2CN1C(=O)c1ccccc1`?
CSC inhib: 21.3; SKKanGAS inh: 27.4; Calb FLC: 23.4; Mdm2-MdmX inh: 67.1*; Beta cell apopt: -1.1; T cruzi inh: -3.2; Mdm2-MdmX conf: 29.6

Results for C=CC[C@@H](CC(=O)N[C@H](CO)Cc1ccccc1)C(=O)N[C@H](COC(=O)[C@@H](CC=C)Cc1ccc(F)cc1)Cc1c[nH]c2ccccc12 ?
CSC inhib: -2.4; Mdm2-MdmX inh: 81.1*; Beta cell apopt: 30.4; Mdm2-MdmX conf: 49.4*; Full FLuc ctr: 37.0*

What do the screens show for `Cc1cc(NC(=O)c2ccc(F)cc2)n(-c2ccccn2)n1`?
SKKanGAS inh: -10.3; Calb FLC: -6.8; Mdm2-MdmX inh: -11.1; Beta cell apopt: 8.4; T cruzi inh: 6.9

How did Cc1ccc(-n2nnnc2-c2ccccc2)cc1 do in these assays?
CSC inhib: 3.4; SKKanGAS inh: 0.2; Calb FLC: 22.3; Mdm2-MdmX inh: 30.9; Beta cell apopt: 1.5; T cruzi inh: -5.3

Results for CCOC(=O)/C=C/C(=O)Nc1ccc(Oc2ccccc2)cc1 ?
CSC inhib: 31.1; SKKanGAS inh: -5.0; Calb FLC: 36.6; Mdm2-MdmX inh: 56.5*; Beta cell apopt: -9.8; T cruzi inh: -38.7; Mdm2-MdmX conf: 55.3*; Full FLuc ctr: 24.1

How did COc1ccc(/C=N/Nc2nonc2N)cc1OC do in these assays?
CSC inhib: 0.7; SKKanGAS inh: 7.7; Calb FLC: 5.1; Mdm2-MdmX inh: 51.0*; Beta cell apopt: 2.9; T cruzi inh: 1.6; Mdm2-MdmX conf: 8.5

Results for Nc1nonc1-n1nnc(C(=O)N/N=C/c2ccc(OCc3ccccc3F)cc2)c1CNc1ccccc1 ?
CSC inhib: 18.4; SKKanGAS inh: 12.6; Mdm2-MdmX inh: 19.0; Beta cell apopt: 2.4; T cruzi inh: -23.5

Results for CCOC(=O)C1=C(CN2CCN(C(=O)c3ccco3)CC2)NC(=O)NC1c1ccc(F)cc1 (configuration not stated) ?
CSC inhib: -11.0; SKKanGAS inh: 7.3; Calb FLC: 15.3; Mdm2-MdmX inh: 8.2; Beta cell apopt: -3.9; T cruzi inh: 4.9

How did CCOc1ccc(-n2nnc3c(=O)n(CC(=O)Nc4cc(C)on4)cnc32)cc1 do in these assays?
CSC inhib: -6.1; SKKanGAS inh: 6.2; Calb FLC: -11.7; Mdm2-MdmX inh: 55.7*; Beta cell apopt: 6.6; T cruzi inh: -3.9; Mdm2-MdmX conf: 2.2

How did Cc1cc(NC(=O)C(C)Sc2nnc(NCc3ccco3)s2)no1 (configuration not stated) do in these assays?
Mdm2-MdmX inh: 13.6; Beta cell apopt: -2.6
